Measurements reported in ChEMBL document CHEMBL4765319, “Identification of a new series of flavopiridol-like structures as kinase inhibitors with high cytotoxic potency” (Eur J Med Chem, 2020).
Values belong to the compound of their own block, whether it stands above or below them.

Experiments:
SK-OV-3 = test: Antiproliferative activity against human SKOV3 cells assessed as reduction in cell viability incubated for 72 hrs by CellTiter-Blue fluorescence assay; settings: SK-OV-3, 72 h
CDK9/cyclin T1 = CDK9/cyclin T1 (Homo sapiens, UniProt P50750); test: Inhibition of human CDK9/cyclin T in presence of ATP by ADP-glo luminescent assay; type: protein-complex assay
Outline: (§1)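 Human kinases tested over roughly 0.0003–10 μM by ADP-Glo luminescence with 10 μM ATP, in duplicate. IC50 is taken from dose-response curves.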

PC-3 = test: Antiproliferative activity against human PC-3 cells assessed as reduction in cell viability incubated for 72 hrs by CellTiter-Blue fluorescence assay; settings: PC-3, 72 h
Sus scrofa [1] = species: Sus scrofa; test: Inhibition of porcine CK1delta/epsilon assessed as residual activity at 10 uM in presence of ATP by ADP-glo luminescent assay relative to control
[2] = target: T1, Cyclin-dependent kinase 5/CDK5 activator 1 (Homo sapiens) (UniProt Q00535+Q15078); test: Inhibition of human CDK5/p25 assessed as residual activity at 10 uM in presence of ATP by ADP-glo luminescent assay relative to control; type: protein-complex assay
Outline: (§2)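 Human kinases assayed by ADP-Glo luminescence with 10 μM ATP, compound at 10 or 1 μM. Activity is expressed as % of maximal activity relative to a DMSO control, mean n = 2.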

[3] = target: T2, CDK9/cyclin T1 (Homo sapiens) (UniProt O60563+P50750); test: Inhibition of human CDK9/cyclin T assessed as residual activity at 1 uM in presence of ATP by ADP-glo luminescent assay relative to control; type: protein-complex assay
Outline: as §2

Sus scrofa [4] = species: Sus scrofa; test: Inhibition of porcine GSK3alpha/beta assessed as residual activity at 1 uM in presence of ATP by ADP-glo luminescent assay relative to control
Outline: (§3)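 Porcine brain GSK3α/β, native and affinity-purified. Assayed by ADP-Glo luminescence with 10 μM ATP and 0.010 μg/μl GS-1 peptide substrate. Buffer A: 10 mM MgCl2, 1 mM EGTA, 1 mM DTT, 25 mM Tris-HCl pH 7.5, 50 μg/ml heparin. Compound tested at 10 or 1 μM. Result is % of maximal activity versus DMSO control, mean of n = 2.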

[5] = target: T3, CDK2/Cyclin A2 (Homo sapiens) (UniProt P24941+P20248); test: Inhibition of human CDK2/cyclin A assessed as residual activity at 1 uM in presence of ATP by ADP-glo luminescent assay relative to control; type: protein-complex assay
Outline: as §2

[6] = target: T2, CDK9/cyclin T1 (Homo sapiens); test: Inhibition of human CDK9/cyclin T assessed as residual activity at 10 uM in presence of ATP by ADP-glo luminescent assay relative to control; type: protein-complex assay
Outline: as §2

Leishmania major [7] = test: Inhibition of Leishmania major CK1 assessed as residual activity at 10 uM in presence of ATP by ADP-glo luminescent assay relative to control
[8] = target: T4, Glycogen synthase kinase-3 beta (Homo sapiens, UniProt P49841); test: Inhibition of human GSK3beta assessed as residual activity at 1 uM in presence of ATP by ADP-glo luminescent assay relative to control
Outline: as §2
Target sequence in this assay (P49841 whole entry, looked up): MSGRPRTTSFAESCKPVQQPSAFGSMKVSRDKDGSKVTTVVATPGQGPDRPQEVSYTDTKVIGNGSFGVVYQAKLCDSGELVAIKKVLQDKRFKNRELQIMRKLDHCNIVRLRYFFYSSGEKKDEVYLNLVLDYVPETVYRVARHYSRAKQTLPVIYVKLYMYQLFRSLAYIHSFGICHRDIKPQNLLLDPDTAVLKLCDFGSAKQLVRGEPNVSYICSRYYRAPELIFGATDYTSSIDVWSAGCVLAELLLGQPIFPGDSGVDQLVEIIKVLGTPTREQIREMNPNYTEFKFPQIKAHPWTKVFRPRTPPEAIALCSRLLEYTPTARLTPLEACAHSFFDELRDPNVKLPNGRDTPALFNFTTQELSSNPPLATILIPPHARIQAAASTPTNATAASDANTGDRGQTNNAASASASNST

Leishmania major [9] = test: Inhibition of Leishmania major CK1 assessed as residual activity at 1 uM in presence of ATP by ADP-glo luminescent assay relative to control
[10] = target: T3, CDK2/Cyclin A2 (Homo sapiens); test: Inhibition of human CDK2/cyclin A assessed as residual activity at 10 uM in presence of ATP by ADP-glo luminescent assay relative to control; type: protein-complex assay
Outline: as §2

Plasmodium falciparum [11] = test: Inhibition of Plasmodium falciparum GSK3 assessed as residual activity at 1 uM in presence of ATP by ADP-glo luminescent assay relative to control
Outline: (§4)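 Recombinant P. falciparum GSK3, bacterially expressed, in buffer A (10 mM MgCl2, 1 mM EGTA, 1 mM DTT, 25 mM Tris-HCl pH 7.5, 50 μg/ml heparin). Substrate 0.010 μg/μl GS-1 peptide, 10 μM ATP, ADP-Glo luminescence. Compound at 10 or 1 μM; % residual activity vs DMSO control, mean n = 2.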

MIA PaCa-2 = test: Antiproliferative activity against human MIA PaCa-2 cells assessed as reduction in cell viability incubated for 72 hrs by CellTiter-Blue fluorescence assay; settings: MIA PaCa-2, 72 h
[12] = target: Cyclin-dependent kinase 5/CDK5 activator 1 (Homo sapiens, UniProt Q00535); test: Inhibition of human CDK5/p25 in presence of ATP by ADP-glo luminescent assay; type: protein-complex assay
Outline: as §1

[13] = target: T4, Glycogen synthase kinase-3 beta; test: Inhibition of human GSK3beta in presence of ATP by ADP-glo luminescent assay
Outline: as §1
Target sequence in this assay (P49841 whole entry): as the sequence (P49841 whole entry, looked up) above

NCI-N87 = test: Antiproliferative activity against human NCI-N87 cells assessed as reduction in cell viability incubated for 72 hrs by CellTiter-Blue fluorescence assay; settings: NCI-N87, 72 h
Sus scrofa [14] = species: Sus scrofa; test: Inhibition of porcine CK1delta/epsilon assessed as residual activity at 1 uM in presence of ATP by ADP-glo luminescent assay relative to control
Sus scrofa [15] = species: Sus scrofa; test: Inhibition of porcine GSK3alpha/beta assessed as residual activity at 10 uM in presence of ATP by ADP-glo luminescent assay relative to control
Outline: as §3

K562 = test: Antiproliferative activity against human K562 cells assessed as reduction in cell viability incubated for 72 hrs by CellTiter-Blue resazurin fluorescence assay; settings: K562, 72 h
CDK2/Cyclin A2 = CDK2/Cyclin A2 (Homo sapiens, UniProt P24941); test: Inhibition of human CDK2/cyclin A in presence of ATP by ADP-glo luminescent assay; type: protein-complex assay
Outline: as §1

[16] = target: T4, Glycogen synthase kinase-3 beta; test: Inhibition of human GSK3beta assessed as residual activity at 10 uM in presence of ATP by ADP-glo luminescent assay relative to control
Outline: as §2
Target sequence in this assay (P49841 whole entry, looked up): as above

Plasmodium falciparum [17] = test: Inhibition of Plasmodium falciparum GSK3 assessed as residual activity at 10 uM in presence of ATP by ADP-glo luminescent assay relative to control
Outline: as §4

[18] = target: T1, Cyclin-dependent kinase 5/CDK5 activator 1 (Homo sapiens); test: Inhibition of human CDK5/p25 assessed as residual activity at 1 uM in presence of ATP by ADP-glo luminescent assay relative to control; type: protein-complex assay
Outline: as §2

SK-BR-3 = test: Antiproliferative activity against human SK-BR-3 cells assessed as reduction in cell viability incubated for 72 hrs by CellTiter-Blue fluorescence assay; settings: SK-BR-3, 72 h
HCT-116 = test: Antiproliferative activity against human HCT-116 cells assessed as reduction in cell viability incubated for 72 hrs by CellTiter-Blue fluorescence assay; settings: HCT-116, 72 h

T1 sequence (Q00535 whole entry): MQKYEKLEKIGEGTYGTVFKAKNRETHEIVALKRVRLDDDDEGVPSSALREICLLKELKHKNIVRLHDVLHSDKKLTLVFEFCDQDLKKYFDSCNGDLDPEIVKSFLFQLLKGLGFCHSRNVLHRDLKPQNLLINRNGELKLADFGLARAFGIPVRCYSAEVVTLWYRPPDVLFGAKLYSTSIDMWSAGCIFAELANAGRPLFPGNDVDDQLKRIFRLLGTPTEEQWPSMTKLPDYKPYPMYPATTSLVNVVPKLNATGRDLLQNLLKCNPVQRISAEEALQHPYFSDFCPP
T1 sequence (Q15078 99-307 partner limits assumed): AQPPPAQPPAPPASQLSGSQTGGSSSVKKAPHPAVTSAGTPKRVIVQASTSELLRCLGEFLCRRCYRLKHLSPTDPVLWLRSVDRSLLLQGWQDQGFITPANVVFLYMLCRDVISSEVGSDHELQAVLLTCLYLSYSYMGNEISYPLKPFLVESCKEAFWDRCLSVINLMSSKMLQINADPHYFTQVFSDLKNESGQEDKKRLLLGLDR
Sequence of CDK9/cyclin T1 (O60563 whole entry): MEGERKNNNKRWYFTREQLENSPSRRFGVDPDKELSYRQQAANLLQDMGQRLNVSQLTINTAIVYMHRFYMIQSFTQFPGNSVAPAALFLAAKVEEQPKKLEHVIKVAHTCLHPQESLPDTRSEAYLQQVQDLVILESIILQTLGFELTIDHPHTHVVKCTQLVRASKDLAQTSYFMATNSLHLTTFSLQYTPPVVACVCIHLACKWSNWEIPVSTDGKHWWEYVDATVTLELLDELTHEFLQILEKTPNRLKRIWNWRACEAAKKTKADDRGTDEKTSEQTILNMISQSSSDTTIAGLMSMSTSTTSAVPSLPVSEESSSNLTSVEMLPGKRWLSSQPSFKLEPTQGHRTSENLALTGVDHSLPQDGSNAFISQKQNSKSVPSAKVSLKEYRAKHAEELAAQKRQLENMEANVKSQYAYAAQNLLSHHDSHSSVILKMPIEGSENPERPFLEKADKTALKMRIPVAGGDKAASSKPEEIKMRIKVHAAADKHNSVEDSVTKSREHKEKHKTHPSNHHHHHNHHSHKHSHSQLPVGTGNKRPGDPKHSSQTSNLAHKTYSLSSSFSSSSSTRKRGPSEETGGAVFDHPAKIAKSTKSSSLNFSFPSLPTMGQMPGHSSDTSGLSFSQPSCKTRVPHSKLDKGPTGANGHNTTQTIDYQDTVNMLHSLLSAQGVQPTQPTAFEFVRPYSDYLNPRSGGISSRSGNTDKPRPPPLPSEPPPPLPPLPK
Sequence of CDK9/cyclin T1 (P50750 whole entry): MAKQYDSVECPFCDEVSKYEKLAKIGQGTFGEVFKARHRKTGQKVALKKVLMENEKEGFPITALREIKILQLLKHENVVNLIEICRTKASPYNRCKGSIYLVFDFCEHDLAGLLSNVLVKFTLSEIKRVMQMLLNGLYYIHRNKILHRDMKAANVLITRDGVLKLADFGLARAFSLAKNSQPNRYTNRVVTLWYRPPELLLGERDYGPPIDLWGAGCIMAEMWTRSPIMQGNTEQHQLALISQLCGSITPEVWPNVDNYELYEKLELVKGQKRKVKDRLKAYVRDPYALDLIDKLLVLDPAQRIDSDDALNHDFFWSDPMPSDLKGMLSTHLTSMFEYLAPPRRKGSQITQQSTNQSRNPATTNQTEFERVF
Sequence of Cyclin-dependent kinase 5/CDK5 activator 1 (Q00535 whole entry): as the sequence (Q00535 whole entry) above
Sequence of Cyclin-dependent kinase 5/CDK5 activator 1 (Q15078 whole entry, further chain): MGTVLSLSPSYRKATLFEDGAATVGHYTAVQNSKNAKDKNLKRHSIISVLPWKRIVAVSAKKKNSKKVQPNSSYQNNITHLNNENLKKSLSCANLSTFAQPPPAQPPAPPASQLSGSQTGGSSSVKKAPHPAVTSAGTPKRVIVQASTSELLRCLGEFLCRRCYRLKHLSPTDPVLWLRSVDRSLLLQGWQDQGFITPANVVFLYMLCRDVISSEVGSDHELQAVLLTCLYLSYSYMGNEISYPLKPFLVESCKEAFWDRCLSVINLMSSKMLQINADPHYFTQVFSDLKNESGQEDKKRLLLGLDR

IC50 (SK-OV-3): 2000 nM
SMILES: CN1CC=C(c2c(O)cc(O)c3c(=O)cc(-c4ccc(Sc5nc6ccccc6o5)cc4)oc23)CC1

IC50 (SK-OV-3): > 10000 nM
SMILES: CN1CC=C(c2c(O)cc(O)c3c(=O)cc(-c4ccc(Sc5ccc(C(=O)O)cn5)cc4)oc23)CC1

IC50 (CDK9/cyclin T1): 9 nM
IC50 (PC-3): 243 nM
Activity (Sus scrofa [1]): 43%
Activity [2]: 5%
Activity [3]: 2%
IC50 (SK-OV-3): 295 nM
Activity (Sus scrofa [4]): 53%
Activity [5]: 33%
Activity [6]: 0%
Activity (Leishmania major [7]): 54%
Activity [8]: 25%
Activity (Leishmania major [9]): 88%
Activity [10]: 14%
Activity (Plasmodium falciparum [11]): > 100%
IC50 (MIA PaCa-2): 448 nM
IC50 [12]: 195 nM
IC50 [13]: 356 nM
Activity (Sus scrofa [14]): 78%
Activity (Sus scrofa [15]): 11%
IC50 (K562): 300 nM
IC50 (CDK2/Cyclin A2): 469 nM
Activity [16]: 6%
Activity (Plasmodium falciparum [17]): > 100%
Activity [18]: 10%
IC50 (SK-BR-3): 352 nM
IC50 (HCT-116): 173 nM
SMILES: CN1CC=C(c2c(O)cc(O)c3c(=O)cc(-c4ccc(Sc5nc(-c6ccccc6)c[nH]5)cc4)oc23)CC1
IC50 (NCI-N87): 4800 nM

IC50 (SK-OV-3): 3800 nM
SMILES: CN1CC=C(c2c(O)cc(O)c3c(=O)cc(-c4ccc(Sc5ccc6ccccc6n5)cc4)oc23)CC1

Second part, the compound before the results:

SMILES: COC(=O)[C@@H](CSc1ccc(-c2cc(=O)c3c(O)cc(O)c(C4=CCN(C)CC4)c3o2)cc1)NC(=O)OC(C)(C)C
IC50 (SK-OV-3): 7790 nM

SMILES: CN1CC=C(c2c(O)cc(O)c3c(=O)cc(-c4ccc(SCCC(=O)NO)cc4)oc23)CC1
IC50 (SK-OV-3): > 10000 nM

SMILES: CN1CC=C(c2c(O)cc(O)c3c(=O)cc(-c4ccc(SCCC(=O)NOC5CCCCO5)cc4)oc23)CC1 (stereo not drawn)
IC50 (SK-OV-3): 6850 nM

SMILES: CN1CC=C(c2c(O)cc(O)c3c(=O)cc(-c4ccc(Nc5ccccc5)cc4)oc23)CC1
IC50 (SK-OV-3): 1200 nM

SMILES: CN1CC=C(c2c(O)cc(O)c3c(=O)cc(-c4ccc(Sc5nc6ccccc6[nH]5)cc4Cl)oc23)CC1
IC50 (CDK9/cyclin T1): 15 nM
IC50 (PC-3): 326 nM
Activity (Sus scrofa [1]): 48%
Activity [2]: 14%
Activity [3]: 2%
IC50 (SK-OV-3): 333 nM
Activity (Sus scrofa [4]): 43%
Activity [5]: 46%
Activity [6]: 3%
Activity (Leishmania major [7]): 35%
Activity [8]: 14%
Activity (Leishmania major [9]): 81%
Activity [10]: 22%
Activity (Plasmodium falciparum [11]): > 100%
IC50 (MIA PaCa-2): 361 nM
IC50 [12]: 550 nM
IC50 [13]: 216 nM
IC50 (NCI-N87): 12 nM
Activity (Sus scrofa [14]): 86%
Activity (Sus scrofa [15]): 4%
IC50 (K562): 36 nM
IC50 (CDK2/Cyclin A2): 1560 nM
Activity [16]: 4%
Activity (Plasmodium falciparum [17]): 64%
Activity [18]: 42%
IC50 (SK-BR-3): 66.6 nM
IC50 (HCT-116): 170 nM

SMILES: CC(=O)OC[C@@H]1O[C@@H](Sc2ccc(-c3cc(=O)c4c(O)cc(O)c(C5=CCN(C)CC5)c4o3)cc2)[C@@H](OC(C)=O)[C@H](OC(C)=O)[C@@H]1OC(C)=O
IC50 (SK-OV-3): 2870 nM

SMILES: CN1CC=C(c2c(O)cc(O)c3c(=O)cc(-c4ccc(Sc5ncccn5)cc4Cl)oc23)CC1
IC50 (SK-OV-3): > 10000 nM
